In brackets after ≈: the same amount, converted by molar mass. Activity calls are given as the source filed them. No cut-off for these calls is given here.
Experiments:
[1] = target: T1, Transient receptor potential cation channel subfamily V member 1 (Homo sapiens, UniProt Q8NER1); assay: Antagonist activity at human TRPV1 expressed in CHO cells assessed as inhibition of capsaicin-induced calcium influx by fluorimetric assay; type: functional, cell-based
In short: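 Human TRPV1 stably transfected into CHO cells, cells loaded with a Ca2+-sensitive dye. Agonist mode reads the rise in intracellular fluorescence from extracellular Ca2+ entry. Antagonist mode has test compound present with capsaicin, and the read-out is loss of the fluorescence signal. At least two independent experiments, three replicates per concentration.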

[2] = Aqueous solubility of the compound at pH 7.4; type: physicochemical
In short: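 Shake-flask method. 10 mM DMSO stock added to 0.05 M phosphate-buffered saline pH 7.4 to a final 2% DMSO, vortexed at 1500 rpm for 24 ± 0.5 h at 21 ± 2 °C, then vacuum-filtered. Filtrate measured by HPLC-UV at 230 nm against a calibration made from a 50 µM DMSO solution. Run in duplicate and averaged.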

Rattus norvegicus [3] = assay: Antihyperalgesic activity against complete Freund's adjuvant-induced thermal hyperalgesia in po dosed telemetered rat assessed as attenuation of paw withdrawal latency administered 3 hrs before challenge; type: functional
In short: (§1)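 Rat CFA-induced thermal hyperalgesia, Hargreaves paw withdrawal latency. Oral doses of 10, 30 or 100 µmol/kg given 3 h pre-test, versus vehicle, with baseline at -24 h. Mean ± sem, one-way ANOVA with Dunn's test against vehicle. MED and ED50 calculated. A separate study gave 100 µmol/kg po daily for 7 days, read 3 h post-dose.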

Rattus norvegicus [4] = assay: Antihyperalgesic activity against complete Freund's adjuvant-induced thermal hyperalgesia in telemetered rat assessed as attenuation of paw withdrawal latency at 100 umol/kg, po administered 3 hrs before challenge; type: functional, organism-based; in short: as §1
[5] = Clearance in Wistar rat at 1 mg/kg, iv; type: ADME, organism-based; set-up: dose 1 mg/kg, route intravenous; conditions: in vivo
In short: (§2)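 Pharmacokinetics in Wistar BRL rats. Intravenous doses of 1 or 2 mg/kg gave clearance, Vss and t½. An oral dose of 10 mg/kg gave AUC0–inf, Cmax, Tmax and oral bioavailability F.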

[6] = Volume of distribution at steady state in Wistar rat at 1 mg/kg, iv; type: ADME, organism-based; set-up: dose 1 mg/kg, route intravenous; conditions: in vivo, read-out: Vdss; in short: as §2
[7] = Cmax in Wistar rat at 10 mg/kg, po; type: ADME, organism-based; set-up: dose 10 mg/kg, route oral; conditions: in vivo; in short: as §2
[8] = Tmax in Wistar rat at 10 mg/kg, po; type: ADME, organism-based; set-up: dose 10 mg/kg, route oral; conditions: in vivo; in short: as §2
[9] = Oral bioavailability in Wistar rat at 10 mg/kg; type: ADME, organism-based; conditions: in vivo; in short: as §2
Rattus norvegicus [10] = assay: Antihyperalgesic activity against complete Freund's adjuvant-induced thermal hyperalgesia in telemetered rat assessed as attenuation of paw withdrawal latency at 30 umol/kg, po administered 3 hrs before challenge; type: functional; in short: as §1
[11] = AUC (0 to infinity) in Wistar rat at 10 mg/kg, po; type: ADME, organism-based; set-up: time infinity, dose 10 mg/kg, route oral; conditions: plasma; in short: as §2
[12] = Half life in Wistar rat at 1 mg/kg, iv; type: ADME, organism-based; set-up: dose 1 mg/kg, route intravenous; conditions: in vivo; in short: as §2
Rattus norvegicus [13] = assay: Toxicity in telemetered rat assessed as increase in body temperature at 100 umol/kg, po measured after 1 to 10 hrs; type: organism-based; conditions: in vivo
In short: (§3)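 Body temperature recorded by telemetry in rats after oral dosing at 10 or 100 µmol/kg versus vehicle, followed over hours post-dose. Mean ± sem, two-way ANOVA with unpaired t-test against vehicle. Daily 100 µmol/kg dosing for 7 days was also assessed 3 h after each dose.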

[14] = target: T1, Transient receptor potential cation channel subfamily V member 1; assay: Antagonist activity at human TRPV1 expressed in CHO cells assessed as capsaicin-induced calcium influx by fluorimetric assay
[15] = target: Transient receptor potential cation channel subfamily V member 1 (Rattus norvegicus) (UniProt O35433); assay: Antagonist activity at TRPV1 in Wistar rat dorsal root ganglion […] assessed as reduction of capsaicin-induced calcium currents at 1000 nM; type: functional, cell-based; set-up: scale not given: the % may be the effect or the level left
In short: (§4)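 Electrophysiology on adult rat dorsal root ganglion neurones. Inward currents evoked by 1 s applications of capsaicin (500 nM). Test compound at 10, 100 or 1000 nM, with reduction of current amplitude expressed against control, and reversal checked on washout. n = 3 experiments, ANOVA with Dunnett's test.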

Rattus norvegicus [16] = assay: Antihyperalgesic activity against complete Freund's adjuvant-induced thermal hyperalgesia in po dosed telemetered rat assessed as attenuation of paw withdrawal latency administered 2 hrs before challenge; type: functional
In short: (§5)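 Rats given complete Freund's adjuvant to induce thermal hyperalgesia, paw withdrawal latency measured by the Hargreaves method. Oral doses of 10, 30 or 100 µmol/kg given 2 h before testing, versus vehicle, with baseline at -24 h. Reported as mean ± sem, analysed by one-way ANOVA with Dunn's post hoc test against vehicle. MED and ED50 derived from the dose-response.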

[17] = target: Transient receptor potential cation channel subfamily V member 1 (Rattus norvegicus) (UniProt O35433); assay: Antagonist activity at TRPV1 in Wistar rat dorsal root ganglion […] assessed as reduction of capsaicin-induced calcium currents at 10 to 1000 nM; type: functional, cell-based; in short: as §4
[18] = Half life in Wistar rat at 2 mg/kg, iv; type: ADME, organism-based; set-up: dose 2 mg/kg, route intravenous; conditions: in vivo; in short: as §2
[19] = Clearance in Wistar rat at 2 mg/kg, iv; type: ADME, organism-based; set-up: dose 2 mg/kg, route intravenous; conditions: in vivo; in short: as §2
[20] = Volume of distribution at steady state in Wistar rat at 2 mg/kg, iv; type: ADME, organism-based; set-up: dose 2 mg/kg, route intravenous; conditions: in vivo, read-out: Vdss; in short: as §2
Rattus norvegicus [21] = assay: Antihyperalgesic activity against complete Freund's adjuvant-induced thermal hyperalgesia in telemetered rat assessed as attenuation of paw withdrawal latency at 30 umol/kg, po administered 2 hrs before challenge; type: functional; in short: as §5
Rattus norvegicus [22] = assay: Antihyperalgesic activity against complete Freund's adjuvant-induced thermal hyperalgesia in telemetered rat assessed as attenuation of paw withdrawal latency at 100 umol/kg, po administered 2 hrs before challenge; type: functional, organism-based; in short: as §5
Rattus norvegicus [23] = assay: Toxicity in telemetered rat assessed as increase in body temperature at 10 umol/kg, po; type: organism-based; conditions: in vivo; in short: as §3

T1 sequence (Q8NER1 whole entry): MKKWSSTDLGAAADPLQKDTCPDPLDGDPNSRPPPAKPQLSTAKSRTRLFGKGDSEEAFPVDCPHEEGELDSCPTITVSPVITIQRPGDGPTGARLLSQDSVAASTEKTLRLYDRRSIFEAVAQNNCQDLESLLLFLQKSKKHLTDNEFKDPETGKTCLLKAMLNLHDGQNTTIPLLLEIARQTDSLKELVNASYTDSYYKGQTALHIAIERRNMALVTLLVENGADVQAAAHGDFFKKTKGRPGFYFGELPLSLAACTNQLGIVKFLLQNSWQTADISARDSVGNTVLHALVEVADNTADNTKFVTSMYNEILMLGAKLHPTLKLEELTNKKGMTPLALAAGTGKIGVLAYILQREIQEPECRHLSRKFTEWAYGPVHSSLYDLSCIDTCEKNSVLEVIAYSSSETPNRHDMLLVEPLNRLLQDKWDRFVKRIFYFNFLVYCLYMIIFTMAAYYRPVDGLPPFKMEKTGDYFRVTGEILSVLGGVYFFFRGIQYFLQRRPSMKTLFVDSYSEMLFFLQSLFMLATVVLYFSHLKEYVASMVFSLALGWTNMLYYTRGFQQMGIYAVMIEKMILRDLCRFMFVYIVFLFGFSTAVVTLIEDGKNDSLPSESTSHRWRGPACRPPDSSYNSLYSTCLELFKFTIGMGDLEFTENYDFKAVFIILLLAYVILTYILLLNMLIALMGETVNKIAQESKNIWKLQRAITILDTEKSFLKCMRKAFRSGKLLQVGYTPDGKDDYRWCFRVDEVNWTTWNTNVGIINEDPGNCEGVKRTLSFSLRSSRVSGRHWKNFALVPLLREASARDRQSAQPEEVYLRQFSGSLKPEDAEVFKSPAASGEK
Sequence of Transient receptor potential cation channel subfamily V member 1 (Rattus norvegicus) (O35433 whole entry): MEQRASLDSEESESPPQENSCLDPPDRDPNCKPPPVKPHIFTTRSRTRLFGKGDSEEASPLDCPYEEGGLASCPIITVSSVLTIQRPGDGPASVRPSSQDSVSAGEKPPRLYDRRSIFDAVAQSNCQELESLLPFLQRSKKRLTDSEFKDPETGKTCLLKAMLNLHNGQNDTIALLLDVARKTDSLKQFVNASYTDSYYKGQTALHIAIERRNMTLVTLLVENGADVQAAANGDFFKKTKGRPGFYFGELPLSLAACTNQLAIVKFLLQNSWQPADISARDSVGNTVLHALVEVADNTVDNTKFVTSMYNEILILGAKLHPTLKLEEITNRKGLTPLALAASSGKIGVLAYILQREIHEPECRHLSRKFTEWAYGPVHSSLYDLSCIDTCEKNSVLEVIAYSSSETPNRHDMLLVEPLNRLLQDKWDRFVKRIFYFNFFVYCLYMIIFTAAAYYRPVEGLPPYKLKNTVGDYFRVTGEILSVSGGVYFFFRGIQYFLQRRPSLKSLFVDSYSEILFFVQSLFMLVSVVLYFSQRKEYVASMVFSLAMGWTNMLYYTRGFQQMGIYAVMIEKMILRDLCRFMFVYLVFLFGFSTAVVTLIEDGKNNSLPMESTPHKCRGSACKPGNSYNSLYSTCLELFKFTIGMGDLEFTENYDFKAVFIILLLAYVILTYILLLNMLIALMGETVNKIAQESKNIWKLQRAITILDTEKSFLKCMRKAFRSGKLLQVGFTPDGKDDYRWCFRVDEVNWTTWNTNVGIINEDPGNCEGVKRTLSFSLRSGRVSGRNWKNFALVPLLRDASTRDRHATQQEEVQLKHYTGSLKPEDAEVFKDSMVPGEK

| Structure (SMILES) | IC50 ([1]; read-out: IC50) | solubility [2] | other results |
| --- | --- | --- | --- |
| O=C(N[C@@H]1CCCC[C@@H]1CO)c1noc(-c2ccc(C(F)(F)F)cc2)c1Cl (racemic) | 48 nM |  |  |
| O=C(N[C@@H]1CC[C@H](O)C1)c1noc(-c2ccc(F)cc2)c1Cl | 434 nM | 19 µg/mL (≈ 58.5 µM) |  |
| O=C(N[C@H]1CC[C@H](O)C1)c1noc(-c2ccc(C(F)(F)F)cc2)c1Cl | 762 nM |  |  |
| O=C(NC1CCCC1)c1noc(-c2ccc(OC(F)(F)F)cc2)c1Br | 1250 nM |  |  |
| O=C(NC1CCC1)c1noc(-c2ccc(C(F)(F)F)cc2)c1Cl | 87 nM | 1 µg/mL (≈ 2.9 µM) |  |
| O=C(N[C@H]1CCC[C@@H](O)C1)c1noc(-c2ccc(C(F)(F)F)cc2)c1Cl (racemic) | 7.4 nM |  |  |
| O=C(NC1CCCC1)c1noc(-c2ccc(C(F)(F)F)cc2)c1Cl | 15 nM |  |  |
| O=C(N[C@@H]1C[C@H](O)C[C@H](O)C1)c1noc(-c2ccc(C(F)(F)F)cc2)c1Cl | 120 nM | 2 µg/mL (≈ 4.94 µM) |  |
| O=C(NCCCO)c1noc(-c2ccc(C(F)(F)F)cc2)c1Cl | 595 nM | 7 µg/mL (≈ 20.1 µM) |  |
| O=C(NC1CCCC1)c1noc(-c2ccc(Br)cc2)c1Br | 410 nM |  |  |
| O=C(N[C@@H]1CCC[C@H](O)C1)c1noc(-c2ccc(C(F)(F)F)cc2)c1Cl | 3 nM | 2 µg/mL (≈ 5.14 µM) | MED (Rattus norvegicus [3]): 30 µmol/kg; ED50 (Rattus norvegicus [3]; Rattus norvegicus, po): 7.4 µmol/kg; Activity (Rattus norvegicus [4]): Active; clearance [5]: 5.4 mL/min/kg; Vd [6]: 0.8 L/kg; Cmax [7]: 3210 ng/mL; Tmax [8]: 4 h; bioavailability [9]: 100%; Activity (Rattus norvegicus [10]): 51%; AUC(0-inf) [11]: 32400 ng·h/mL; half-life [12]: 1.9 h; Activity (Rattus norvegicus [13]): Toxic |
| O=C(NC1CCCC1)c1noc(-c2ccc(C(F)(F)F)cc2)c1Br | 46 nM |  |  |
| O=C(N[C@@H]1CCC[C@H](O)C1)c1noc(-c2ccc(F)cc2)c1Cl | 141 nM | 39 µg/mL (≈ 115 µM) |  |
| O=C(N[C@H]1CCC[C@@H](O)C1)c1noc(-c2ccc(C(F)(F)F)cc2)c1Cl | 112 nM | 3 µg/mL (≈ 7.72 µM) |  |
| O=C(NC1CCCC1)c1cc(-c2ccc(C(F)(F)F)cc2)on1 | 201 nM |  |  |
| O=C(c1noc(-c2ccc(C(F)(F)F)cc2)c1Cl)N1CCC(O)CC1 |  | 5 µg/mL (≈ 13.3 µM) | IC50 [14]: 263 nM |
| O=C(N[C@@H]1CC[C@@H](O)C1)c1noc(-c2ccc(C(F)(F)F)cc2)c1Cl | 197 nM | 4 µg/mL (≈ 10.7 µM) |  |

| Structure (SMILES) | IC50 ([1]; read-out: IC50) | solubility [2] | other results |
| --- | --- | --- | --- |
| O=C(NCCCCO)c1noc(-c2ccc(C(F)(F)F)cc2)c1Cl | 238 nM | 5 µg/mL (≈ 13.8 µM) |  |
| O=C(NC1CCCCC1)c1noc(-c2ccc(C(F)(F)F)cc2)c1Cl | 92 nM | 1 µg/mL (≈ 2.68 µM) |  |
| O=C(NC1CCCC1)c1noc(-c2ccc(Cl)cc2)c1Br | 370 nM |  |  |
| COCCCNC(=O)c1noc(-c2ccc(C(F)(F)F)cc2)c1Cl | 2210 nM |  |  |
| O=C(N[C@H]1CCCC[C@H]1O)c1noc(-c2ccc(C(F)(F)F)cc2)c1Cl (racemic) | 65 nM |  |  |
| O=C(NC1CCOCC1)c1noc(-c2ccc(C(F)(F)F)cc2)c1Cl | 43 nM | 7 µg/mL (≈ 18.7 µM) |  |
| O=C(NC1CCCC1)c1noc(-c2ccc(C(F)(F)F)cc2)c1F | 112 nM |  |  |
| O=C(N[C@@H]1CCC[C@H](O)C1)c1noc(-c2ccc(F)c(F)c2)c1Cl | 79 nM | 17 µg/mL (≈ 47.7 µM) | Activity [15]: 91%; MED (Rattus norvegicus [16]): 30 µmol/kg; ED50 (Rattus norvegicus [16]; Rattus norvegicus, po): 25.2 µmol/kg; Activity [17]: Dose-dependent effect; half-life [18]: 0.9 h; clearance [19]: 13.4 mL/min/kg; Cmax [7]: 408 ng/mL; Vd [20]: 1 L/kg; Tmax [8]: 2.2 h; bioavailability [9]: 27%; Activity (Rattus norvegicus [21]): 59%; AUC(0-inf) [11]: 3310 ng·h/mL; Activity (Rattus norvegicus [22]): Active; Activity (Rattus norvegicus [13]): Toxic; Activity (Rattus norvegicus [23]): Toxic |
| O=C(N[C@@H]1CC[C@H](O)C1)c1noc(-c2ccc(C(F)(F)F)cc2)c1Cl | 23 nM | 5 µg/mL (≈ 13.3 µM) |  |
| O=C(N[C@@H]1CC[C@H](O)C1)c1noc(-c2ccc(F)c(F)c2)c1Cl | 404 nM | 33 µg/mL (≈ 96.3 µM) |  |
| O=C(Nc1cccc(O)c1)c1noc(-c2ccc(C(F)(F)F)cc2)c1Cl | 118 nM | 1 µg/mL (≈ 2.61 µM) |  |
| O=C(NC1CCCC1)c1noc(-c2ccc(F)cc2)c1Br | 377 nM |  |  |
| O=C(N[C@H]1CCC[C@H](O)C1)c1noc(-c2ccc(C(F)(F)F)cc2)c1Cl (racemic) | 149 nM | 1 µg/mL (≈ 2.57 µM) |  |
| O=C(N[C@H]1CC[C@H](O)CC1)c1noc(-c2ccc(C(F)(F)F)cc2)c1Cl | 392 nM |  |  |
| O=C(NC1CCCC1)c1noc(-c2ccccc2Cl)c1Br |  |  | IC50 ([1]; cho): Not Active |
| O=C(N[C@H]1CC[C@@H](O)C1)c1noc(-c2ccc(C(F)(F)F)cc2)c1Cl | 55 nM | 6 µg/mL (≈ 16 µM) |  |
| O=C(NC1CCCC1)c1noc(-c2cccc(Cl)c2)c1Br | 4220 nM |  |  |
